From PubChem BioAssay
H69AR inhibit: proliferation blockers of H69AR lung cancer cells, primary screen, cell-based, human, 86K library. 85,000 tested, 6% active. H69AR lung tumor viability, ATP luminescence, 72 h; stronger effect = lower value. viability, % at 10 µM;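 active = viability at or below 40%; inactive = viability above 40%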;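 note: multidrug resistant small cell line overexpressing MRP-1 efflux transporter; 100% = mean luminescence of untreated control wells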
bCat KO growth: primary screen for growth suppressors in beta-catenin knockout HCT116 cells (colon tumor, human). HCT116 beta-catenin knockout viability, CellTiter-Glo, 60 h; stronger effect = lower value. viability, % at 10 µM. 140,000 tested, 1.5% active. AID 818, 2007;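 active = viability at or under a set limit, the compound median less 4 SD, cut at about 6% in these data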;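 note: 0% = Hyamine 1622 control at 20 µM and 100% = untreated cell control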
HCT116 PTEN-null: growth suppression of PTEN-null HCT116, primary screen, cell-based, CellTiter-Glo; HCT116 PTEN-null viability, 60 h; stronger effect = lower value; viability, % at 10 µM; 140,000 tested, 1.2% active; AID 827, 2007;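 active = viability at or below a set limit, 4 SD under the median of all tested compounds, cut at about 3.7% in these data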;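 note: PTEN knockout HCT116 line with beta catenin targeted HCT116 as companion control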
Lung fibro prol: antiproliferative effect on LL 47 fibroblasts – human, LL 47 cells, CellTiter-Glo luminescence, primary screen; LL 47 human lung fibroblast viability, ATP luminescence; stronger effect = lower value; viability, % at 10 µM; 85,000 tested, 1.1% active;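 active = viability at or below 50% in the single dose screen; inactive = viability above 50%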;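 note: compound exposure lasted 72 h before the ATP readout; 100% = median luminescence of untreated cell-only wells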
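Test system: LL 47 human lung fibroblasts / Incubation: 72 h compound exposure at 37 °C after overnight plating / Technique: luminescent ATP detection, CellTiter-Glo / Compound dosing: 0.1% DMSO in all compound wells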
HUVEC inhibit: inhibitors of HUVEC proliferation, primary screen, cell-based, 384-well. CellTiter-Glo luminescence, 72 h; stronger effect = lower value. viability, % at 10 µM (by protocol). 86,000 tested, 1.1% active. AID 648, 2007;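 active = viability at or below 30%; inactive = viability above 30%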;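 note: 100% = median luminescence of DMSO-only cell control wells on each plate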
Phagocyt inh: inhibitors of macrophage phagocytosis, primary screen, imaging, J774A.1 cells, IgG beads; J774A.1 macrophage IgG-bead phagocytosis; inhibition, % at 5 µM; 110,000 tested, 0.07% active; AID 1029, 2008;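 active = inhibition above the mean of the plate negative controls plus 5 SD, cut at about 13% in these data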;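 note: phagocytic index as fraction of beads internalized from green versus red external bead signal; plate controls were DMSO negative control for no effect and cytochalasin-D positive control for full effect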
* = called active by the depositor. Many of the other results were omitted from the sample, so hits are more common in it than they were.

Screening COCCCN(C(=S)Nc1cc(C)cc(C)c1)C(C)c1ccncc1 (centres undefined) returned bCat KO growth 92, HCT116 PTEN-null 93 and Phagocyt inh -4.
Screening [O-]/[N+](=C\c1ccncc1)c1ccc(Br)cc1 returned H69AR inhibit 81, bCat KO growth 84, HCT116 PTEN-null 90, Lung fibro prol 108, HUVEC inhibit 68 and Phagocyt inh -3.
`Cc1cc2nc(NC3=NCN(CCCN4CCOCC4)CN3)nc(C)c2cc1C` gave H69AR inhibit 84 and HUVEC inhibit 78.
Cc1ccc(-n2nc(C)c(C3C(C#N)=C(N)OC4=C3C(=O)CC(C)(C)C4)c2Cl)cc1 (centres undefined) was read as H69AR inhibit 24*, Lung fibro prol 80, HUVEC inhibit 63 and Phagocyt inh 0.
Screening CCCCOc1ccc(Cc2n[nH]c(=S)n2N)cc1 returned bCat KO growth 96, HCT116 PTEN-null 98 and Phagocyt inh -3.
CCn1c(SCC(=O)NC(C)c2ccccc2)nc2ccccc21 (centres undefined) was read as bCat KO growth 102, HCT116 PTEN-null 96 and Phagocyt inh -1.
`COC(=O)c1ccccc1NC(=O)CSCC(=O)Nc1ccc(F)cc1` gave bCat KO growth 103, HCT116 PTEN-null 103 and Phagocyt inh 1.
For COc1ccc(Cn2c(SCc3cc(C)ccc3C)nc3cc(OC)c(OC)cc3c2=N)cc1 the results were bCat KO growth 1.9* and HCT116 PTEN-null 1.4*.
`CCN(CC)c1ccc(NC(=O)c2c(OC)cccc2OC)c(C)c1` gave H69AR inhibit 92, bCat KO growth 94, HCT116 PTEN-null 93, Lung fibro prol 94, HUVEC inhibit 89 and Phagocyt inh 0.
COC(=O)/C=c1/s/c(=C(/C#N)C(=O)NCc2ccccc2)n(-c2ccccc2)c1=O was read as H69AR inhibit 93, bCat KO growth 93, HCT116 PTEN-null 97, Lung fibro prol 103, HUVEC inhibit 99 and Phagocyt inh 1.
Cc1nn(-c2ccccc2)c(Cl)c1C1C(C#N)=C(N)Oc2c1c(C)nn2-c1ccccc1 (centres undefined) was read as H69AR inhibit 5.1*, bCat KO growth 87, HCT116 PTEN-null 94, Lung fibro prol 99, HUVEC inhibit 75 and Phagocyt inh 1.
`COc1ccc(N2C(=O)NC3CC2(C)Oc2ccc(Br)cc23)cc1OC` (centres undefined) gave H69AR inhibit 38*, bCat KO growth 90, HCT116 PTEN-null 88, Lung fibro prol 83, HUVEC inhibit 91 and Phagocyt inh -1.
COc1ccc(/C=N/NC(=O)CCSc2nc3ccccc3s2)cc1OC was read as bCat KO growth 88, HCT116 PTEN-null 82 and Phagocyt inh 0.
For CCOC(=O)N1CCN(C(=O)Cn2ncn3nc(-c4cccs4)cc3c2=O)CC1 the results were H69AR inhibit 64, bCat KO growth 103, HCT116 PTEN-null 106, Lung fibro prol 90, HUVEC inhibit 89 and Phagocyt inh -1.
C(=C\c1nc(N2CCCC2)c2ccccc2n1)/c1ccccc1 was read as bCat KO growth 1.8*, HCT116 PTEN-null 2.2* and Phagocyt inh -5.
Screening Fc1ccccc1/C=N/NC(=S)Nc1ccc(Cl)cc1Cl returned bCat KO growth 24 and HCT116 PTEN-null 20.
CCc1ccc(-c2nc(CN3CCC(C(=O)N4CCN(c5ccccc5)CC4)CC3)c(C)o2)cc1 was read as H69AR inhibit 1.2*, bCat KO growth 2.0*, HCT116 PTEN-null 2.4*, Lung fibro prol 74, HUVEC inhibit 3.5* and Phagocyt inh 1.
`Cc1ccc(-c2cc(-c3ccccc3O)nc(N/N=C/c3cccnc3)n2)cc1` gave bCat KO growth 4.0*, HCT116 PTEN-null 2.9* and Phagocyt inh 2.
`COc1ccc(CCNC(=O)Cn2cnc3c(cnn3-c3ccccc3Cl)c2=O)cc1OC` gave H69AR inhibit 88, bCat KO growth 92, HCT116 PTEN-null 96, Lung fibro prol 96, HUVEC inhibit 98 and Phagocyt inh 0.
Screening CCc1cc(SC#N)cc(CC)c1NC(=O)CCl returned bCat KO growth 1.9*, HCT116 PTEN-null 1.6* and Phagocyt inh -2.
For CC(NC(=O)CCSc1nc(-c2ccc3c(c2)OCO3)cc(C(F)(F)F)n1)c1ccccc1 (centres undefined) the results were H69AR inhibit 42, bCat KO growth 68, HCT116 PTEN-null 62, Lung fibro prol 107 and HUVEC inhibit 72.
`CCOc1nc(Nc2ccc(-c3nc4ccccc4o3)cc2)nc(N2CCOCC2)n1` gave H69AR inhibit 64, Lung fibro prol 102 and HUVEC inhibit 73.
